First the molecules themselves.
B1: tRNA (parent)
chain: GUUCCGUUGGCGUAAUGGUAACGCGUCUCCCUCCUAAGGAGAAGACUGCGGGUUCGAGUCCCGUACGGAACG

The variants in the series derive from B1. As to the kind of experiment: yeast fitness, log relative to wild type (ln ratio); higher = fitter; tRNA-Arg(CCU), competitive growth, 37 C, 1 M NaCl. In short, it runs like this: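 In BY4742 missing the chromosomal gene, a combinatorial tRNA-Arg(CCU) variant library was maintained on a HIS3 centromeric plasmid. Selection ran ~6.5 generations (~26.5 h) in SC-HIS 1M NaCl at 37 °C, following 4 generations in SC-HIS at 30 °C, with three outputs per input and variant counts by 125 bp paired-end Illumina sequencing. Fitness is the natural log of a genotype's generations relative to the wild type's, with generations taken as inverse-variance-weighted, OD-scaled log2 output/input frequency.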
Take GGUCCAUUGGCGUAAUGGUAACGCGUUUCCCUCCUAAGGAGACGAUUGCGGGUUCGAGUCCCGUAUGGAGUG: the “yeast fitness (ln)” value was -0.194.

In the case of GGUCCGUUGGCGUAAUGGUAACGCGUUUCCCUCCUAAGGAGAAGACUGCGGGUUCGAGUCCCGUACGGGACG, the “yeast fitness (ln)” value was -0.0592. For AUUCCUUUGGCGUAAUGGUAACGCGUCUCCCUCCUAAGGAGACGACUGCGGGUUCGAGUCCCGUACGGGUCG the value was -0.326; for AUUCCAUUGGCGUAAUGGUAACGCGUCUCCCUCCUAAGGAGAAGACUGCGGGUUCGAGUCCCGUAUGGAUUG, -0.216; for GGUCCUUUGGCGUAAUGGUAACGCGUUUCCCUCCUAAGGAGAAGAUUGCGGGUUCGAGUCCCGUACGGGUUG, -0.387. For AUUCCAUUGGCGUAAUGGUAACGCGUUUCCCUCCUAAGGAGACGAUUGCGGGUUCGAGUCCCGUAUGGAGCG the value was -0.27.

As for AGUCCAUUGGCGUAAUGGUAACGCGUUUCCCUCCUAAGGAGAAGAUUGCGGGUUCGAGUCCCGUACGGGGCG, the “yeast fitness (ln)” value was -0.226. For AGUCCUUUGGCGUAAUGGUAACGCGUCUCCCUCCUAAGGAGACGAUUGCGGGUUCGAGUCCCGUACGGAAUG the value was -0.335; for GUUCCUUUGGCGUAAUGGUAACGCGUCUCCCUCCUAAGGAGAAGAUUGCGGGUUCGAGUCCCGUAUGGGGCG, -0.275; for AGUCCGUUGGCGUAAUGGUAACGCGUCUCCCUCCUAAGGAGAAGAUUGCGGGUUCGAGUCCCGUAAGGAAUG, -0.0962.

On to ACUCCUUUGGCGUAAUGGUAACGCGUCUCCCUCCUAAGGAGAAGAUUGCGGGUUCGAGUCCCGUAUGGAUCG, for which the “yeast fitness (ln)” value is -0.0663. As for GCUCCGUUGGCGUAAUGGUAACGCGUUUCCCUCCUAAGGAGACGAUUGCGGGUUCGAGUCCCGUACGGAAUG, the figure is -0.0612; as for GCUCCGUUGGCGUAAUGGUAACGCGUUUCCCUCCUAAGGAGACGAUUGCGGGUUCGAGUCCCGUACGGGUCG, -0.169.

As for GGUCCAUUGGCGUAAUGGUAACGCGUUUCCCUCCUAAGGAGACGACUGCGGGUUCGAGUCCCGUAUGGGAUG, the “yeast fitness (ln)” value was -0.35.

As to GCUCCUUUGGCGUAAUGGUAACGCGUUUCCCUCCUAAGGAGAAGAUUGCGGGUUCGAGUCCCGUACGGGUCG, the “yeast fitness (ln)” value is -0.196. Regarding ACUCCAUUGGCGUAAUGGUAACGCGUCUCCCUCCUAAGGAGACGAUUGCGGGUUCGAGUCCCGUACGGGGCG, the “yeast fitness (ln)” value was -0.191. As to GGUCCGUUGGCGUAAUGGUAACGCGUCUCCCUCCUAAGGAGAAGAUUGCGGGUUCGAGUCCCGUAUGGAUUG, the “yeast fitness (ln)” value is -0.28. For the variant GGUCCUUUGGCGUAAUGGUAACGCGUCUCCCUCCUAAGGAGACGAUUGCGGGUUCGAGUCCCGUACGGGAUG, the “yeast fitness (ln)” value was -0.221.

As for GCUCCAUUGGCGUAAUGGUAACGCGUUUCCCUCCUAAGGAGAAGAUUGCGGGUUCGAGUCCCGUACGGGGUG, the “yeast fitness (ln)” value is -0.331. As for ACUCCGUUGGCGUAAUGGUAACGCGUUUCCCUCCUAAGGAGAAGAUUGCGGGUUCGAGUCCCGUAAGGAUUG, the figure is -0.15; as for AUUCCAUUGGCGUAAUGGUAACGCGUUUCCCUCCUAAGGAGACGAUUGCGGGUUCGAGUCCCGUACGGGUUG, -0.399. As for AUUCCUUUGGCGUAAUGGUAACGCGUCUCCCUCCUAAGGAGACGAUUGCGGGUUCGAGUCCCGUAUGGAUUG, the “yeast fitness (ln)” value is -0.432. For the variant GUUCCAUUGGCGUAAUGGUAACGCGUCUCCCUCCUAAGGAGAAGAUUGCGGGUUCGAGUCCCGUAUGGGAUG, the “yeast fitness (ln)” value is -0.0544. As for GCUCCAUUGGCGUAAUGGUAACGCGUUUCCCUCCUAAGGAGACGACUGCGGGUUCGAGUCCCGUACGGGGCG, the figure is -0.211; as for GCUCCAUUGGCGUAAUGGUAACGCGUCUCCCUCCUAAGGAGACGACUGCGGGUUCGAGUCCCGUACGGAAUG, -0.0318; as for GGUCCAUUGGCGUAAUGGUAACGCGUUUCCCUCCUAAGGAGACGAUUGCGGGUUCGAGUCCCGUAUGGGACG, -0.415. As to AGUCCGUUGGCGUAAUGGUAACGCGUUUCCCUCCUAAGGAGAAGAUUGCGGGUUCGAGUCCCGUACGGAUUG, the “yeast fitness (ln)” value was -0.0144. As for GCUCCAUUGGCGUAAUGGUAACGCGUUUCCCUCCUAAGGAGACGAUUGCGGGUUCGAGUCCCGUACGGAAUG, the figure is -0.115; as for AUUCCUUUGGCGUAAUGGUAACGCGUCUCCCUCCUAAGGAGAAGAUUGCGGGUUCGAGUCCCGUAAGGAUCG, -0.0534; as for GGUCCAUUGGCGUAAUGGUAACGCGUCUCCCUCCUAAGGAGACGACUGCGGGUUCGAGUCCCGUACGGAGCG, -0.0939.

As for ACUCCUUUGGCGUAAUGGUAACGCGUCUCCCUCCUAAGGAGACGAUUGCGGGUUCGAGUCCCGUACGGGGUG, the “yeast fitness (ln)” value is -0.124. For the variant ACUCCAUUGGCGUAAUGGUAACGCGUUUCCCUCCUAAGGAGACGAUUGCGGGUUCGAGUCCCGUACGGGUCG, the “yeast fitness (ln)” value is -0.132. For AGUCCUUUGGCGUAAUGGUAACGCGUUUCCCUCCUAAGGAGACGAUUGCGGGUUCGAGUCCCGUAAGGAGUG the value was -0.369. As for AUUCCGUUGGCGUAAUGGUAACGCGUCUCCCUCCUAAGGAGAAGAUUGCGGGUUCGAGUCCCGUAUGGAACG, the figure is -0.118; as for GGUCCGUUGGCGUAAUGGUAACGCGUCUCCCUCCUAAGGAGACGACUGCGGGUUCGAGUCCCGUAAGGAGUG, -0.237. As for GCUCCAUUGGCGUAAUGGUAACGCGUUUCCCUCCUAAGGAGAAGAUUGCGGGUUCGAGUCCCGUAAGGAUCG, the figure is -0.0453.

Consider GCUCCAUUGGCGUAAUGGUAACGCGUUUCCCUCCUAAGGAGACGACUGCGGGUUCGAGUCCCGUAUGGAUUG, for which the “yeast fitness (ln)” value was -0.309.

With AUUCCAUUGGCGUAAUGGUAACGCGUCUCCCUCCUAAGGAGAAGAUUGCGGGUUCGAGUCCCGUAUGGAGCG, the “yeast fitness (ln)” value is -0.189.

The values above are taken from the RNAGym collection of RNA variant scans (doi:10.1038/s41586-018-0170-7).
